Results: ChEMBL document CHEMBL3774382, “Design and synthesis of small molecule-sulfotyrosine mimetics that inhibit HIV-1 entry” (Bioorg Med Chem, 2016)

Columns and labels:
[1] = test system: Human immunodeficiency virus 1; assay: Antiviral activity against HIV1 CCR5-tropic strain YU2 infected in human 293T cells after 48 hrs by neutralization assay; format: functional, cell-based; details: Human immunodeficiency virus 1, isolate YU2, HEK-293T
Summary of the method: (§1)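 Env-pseudotyped virus made by transfecting 293T cells with SG3denv plus an HIV-1 env plasmid. Medium changed at 24 h, supernatant harvested at 48 h, 0.45 μm filtered, stored at −80 °C. Two-fold serial inhibitor dilutions mixed with virus, then TZM-bl cells added. Incubated at 37 °C, 5% CO₂, fresh medium at 24 h. Luciferase read after lysis at 48 h post-infection. Single round. Tested up to 400 μM.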

[2] = test system: Human immunodeficiency virus 1; assay: Antiviral activity against HIV1 JRCSF infected in human 293T cells after 48 hrs by neutralization assay; format: functional, cell-based; details: Human immunodeficiency virus 1, JRCSF ISOLATE, HEK-293T; summary of the method: as §1
[3] = test system: Human immunodeficiency virus 1; assay: Antiviral activity against HIV1 CXCR4-tropic strain HxB2 infected in human 293T cells after 48 hrs by neutralization assay; format: functional, organism-based; details: Human immunodeficiency virus 1, HxB2, HEK-293T; summary of the method: as §1
[4] = test system: Human immunodeficiency virus 1; assay: Antiviral activity against HIV1 dual CXCR4/CCR5-tropic strain 89.6 infected in human 293T cells after 48 hrs by neutralization assay; format: functional, organism-based; details: Human immunodeficiency virus 1, 89.6, HEK-293T; summary of the method: as §1
[5] = test system: Human immunodeficiency virus 1; assay: Antiviral activity against HIV1 NL4-3 infected in human 293T cells after 48 hrs by neutralization assay; format: functional, organism-based; details: Human immunodeficiency virus 1, NL4-3, HEK-293T; summary of the method: as §1
293T [6] = assay: Inhibition of envelope gp120 in CCR5-tropic HIV1 YU2 infected in human 293T cells assessed as dose reduction index ratio at 1: 10 at 1:10 inhibitor to CCR5 Nt sulfated peptide (2 to 18) by single round neutralization assay; format: cell-based; details: Human immunodeficiency virus type 1 (isolate YU2)
Summary of the method: (§2)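 Single-round YU2 pseudovirus neutralization in TZM-bl cells with luciferase read-out. Virus treated with inhibitor alone, with sulfated CCR5 N-terminal peptide 2–18 alone, or with a constant-ratio mixture, two-fold serial dilutions starting near 30× the single-agent IC₅₀. The ratio approximates the ratio of single-agent IC₅₀s. Analysed by the Chou–Talalay method. DRI is IC₅₀ alone divided by IC₅₀ in combination. CI below 1, equal to 1 and above 1 mean synergy, additivity and antagonism.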

293T [7] = assay: Inhibition of envelope gp120 in CCR5-tropic HIV1 YU2 infected in human 293T cells assessed as combination index at 1: 10 at 1:10 inhibitor to CCR5 Nt sulfated peptide (2 to 18) by single round neutralization assay; format: cell-based; details: Human immunodeficiency virus type 1 (isolate YU2); summary of the method: as §2
[8] = Cytotoxicity against human TZM-bl cells; format: cell-based; details: read-out: LC50 (the source's name)
[9] = Therapeutic index, ratio of LC50 for human TZM-bl cells to IC50 for HIV1; format: cell-based; details: read-out: TI
[10] = test system: Human immunodeficiency virus 1; assay: Antiviral activity against HIV1 CCR5-tropic strain YU2 infected in human 293T cells at 500 uM after 48 hrs by neutralization assay; format: functional, cell-based, isolate YU2
[11] = Cytotoxicity against human TZM-bl cells at 500 uM; format: cell-based
[12] = Cytotoxicity against human TZM-bl cells at 200 to 500 uM; format: cell-based
[13] = Binding affinity to HIV immobilized envelop gp120 at 80 to 350 uM by surface plasmon resonance analysis; parameters: species or system Human immunodeficiency virus
[14] = test system: Human immunodeficiency virus 1; assay: Antiviral activity against HIV1 CCR5-tropic strain YU2 infected in human 293T cells at 400 uM after 48 hrs by neutralization assay; format: functional, cell-based, isolate YU2; summary of the method: as §1
[15] = test system: Human immunodeficiency virus 1; assay: Antiviral activity against HIV1 JRCSF infected in human 293T cells after at 400 uM 48 hrs by neutralization assay; format: functional, cell-based, JRCSF ISOLATE; summary of the method: as §1
[16] = test system: Human immunodeficiency virus 1; assay: Antiviral activity against HIV1 dual CXCR4/CCR5-tropic strain 89.6 infected in human 293T cells at 400 uM after 48 hrs by neutralization assay; format: functional, organism-based; summary of the method: as §1

Structure (SMILES)	IC50 [1]	IC50 [2]	IC50 [3]	IC50 [4]	IC50 [5]	also measured
O=C1/C(=N\Nc2cc(S(=O)(=O)O)cc3cc(S(=O)(=O)O)cc(S(=O)(=O)O)c23)C(c2ccccc2)=NN1c1nc(-c2ccc(C(F)(F)F)cc2)cs1	80.6 µM	30.8 µM	28.9 µM	–	–	–
CC1=NN(c2nc(-c3ccc(C(F)(F)F)cc3)cs2)C(=O)/C1=N/Nc1ccc(S(=O)(=O)O)cc1	139 µM	–	–	–	–	–
O=C1/C(=N\Nc2ccc3c(S(=O)(=O)O)cc(S(=O)(=O)O)cc3c2)C(c2ccccc2)=NN1c1nc(-c2ccc3c(c2)OCCO3)cs1	22.3 µM	14.9 µM	5.2 µM	8.9 µM	7.7 µM	Ratio (293T [6]): 1.2; CI (293T [7]): 1.9; CC50 [8]: 70 µM; selectivity ratio [9]: < 10
O=C1/C(=N\Nc2ccc3c(S(=O)(=O)O)cc(S(=O)(=O)O)cc3c2)C(c2ccccc2)=NN1c1nc(-c2ccc(OC(F)(F)F)cc2)cs1	52.8 µM	29.8 µM	14.2 µM	14.8 µM	10.7 µM	–
COc1ccc(-c2csc(N3N=C(C)/C(=N\Nc4ccc(CS(=O)(=O)O)cc4)C3=O)n2)cc1	–	–	–	–	–	IC50 [10]: Not Active
CC1=NN(c2nc(-c3ccc(C(F)(F)F)cc3)cs2)C(=O)/C1=N\Nc1cc(S(=O)(=O)O)cc2cc(S(=O)(=O)O)cc(S(=O)(=O)O)c12	91.9 µM	26.1 µM	19.7 µM	–	–	–
COc1ccc(OC)c(-c2csc(N3N=C(C)/C(=N\Nc4ccc(S(=O)(=O)O)cc4)C3=O)n2)c1	189 µM	–	–	–	–	–
O=C1/C(=N\Nc2ccc(S(=O)(=O)O)cc2)C(c2ccccc2)=NN1c1nc(-c2ccccc2)cs1	–	–	–	–	–	Activity [11]: Non-toxic
CC1=NN(c2nc(-c3ccccc3)cs2)C(=O)/C1=N\Nc1ccc2c(S(=O)(=O)O)cc(S(=O)(=O)O)cc2c1	137 µM	64.8 µM	51.1 µM	101 µM	33.1 µM	–
O=C1/C(=N\Nc2ccc3c(S(=O)(=O)O)cc(S(=O)(=O)O)cc3c2)C(c2ccccc2)=NN1c1nc(C(F)(F)F)cs1	27.9 µM	5.8 µM	6.8 µM	2.4 µM	6.3 µM	CC50 [8]: 370 µM; selectivity ratio [9]: 13; Activity [12]: Toxic
COCC1=NN(c2nc(-c3ccc(OC)cc3)cs2)C(=O)/C1=N\Nc1ccc2c(S(=O)(=O)O)cc(S(=O)(=O)O)cc2c1	74.9 µM	36.2 µM	10.1 µM	22.3 µM	15.6 µM	–
COc1ccc(OC)c(-c2csc(N3N=C(c4ccccc4)/C(=N/Nc4ccc5c(S(=O)(=O)O)cc(S(=O)(=O)O)cc5c4)C3=O)n2)c1	30.7 µM	9.9 µM	2.5 µM	2.9 µM	3.6 µM	Activity [11]: Non-toxic; selectivity ratio [9]: 16
CC1=NN(c2nc(-c3ccc(S(=O)(=O)O)cc3)cs2)C(=O)/C1=N/Nc1ccc(S(=O)(=O)O)cc1	–	–	–	–	–	IC50 [10]: Not Active
COc1ccc(-c2csc(N3N=C(c4ccccc4)/C(=N/Nc4ccc5c(S(=O)(=O)O)cc(S(=O)(=O)O)cc5c4)C3=O)n2)cc1	24.7 µM	10.2 µM	7.5 µM	3.2 µM	5.8 µM	Kd [13]: 80 µM; Ratio (293T [6]): 1.3; CI (293T [7]): 2.3; CC50 [8]: 200 µM; selectivity ratio [9]: 10; Activity [12]: Toxic
O=C1/C(=N\Nc2ccc3c(S(=O)(=O)O)cc(S(=O)(=O)O)cc3c2)C(c2ccccc2)=NN1c1nc(-c2ccccc2)cs1	43.7 µM	30.7 µM	3.6 µM	8.4 µM	7.1 µM	Kd [13]: 350 µM
CC1=NN(c2nc(-c3ccc(C)cc3)cs2)C(=O)/C1=N\Nc1ccc(S(=O)(=O)O)cc1	126 µM	–	–	–	–	–
CC1=NN(c2nc(-c3ccccc3)cs2)C(=O)/C1=N\Nc1cc(S(=O)(=O)O)cc2cc(S(=O)(=O)O)cc(S(=O)(=O)O)c12	–	47.6 µM	36.8 µM	–	–	IC50 [14]: Not Active; CC50 [8]: 200 µM; selectivity ratio [9]: < 10; Activity [12]: Toxic
CC1=NN(c2nc(-c3ccc(O)c(O)c3)cs2)C(=O)/C1=N/Nc1ccc(S(=O)(=O)O)cc1	512 µM	–	–	–	–	–
COc1ccc(-c2csc(N3N=C(C)/C(=N/Nc4cc(S(=O)(=O)O)cc5cc(S(=O)(=O)O)cc(S(=O)(=O)O)c45)C3=O)n2)cc1	47.6 µM	27 µM	22.5 µM	–	–	–
COc1ccc(-c2csc(N3N=C(c4ccccc4)/C(=N/Nc4cc(S(=O)(=O)O)cc5cc(S(=O)(=O)O)cc(S(=O)(=O)O)c45)C3=O)n2)cc1	80.8 µM	32.3 µM	18.7 µM	–	–	Activity [11]: Non-toxic; selectivity ratio [9]: > 30
COc1ccc(-c2csc(N3N=C(C(F)(F)F)/C(=N/Nc4ccc5c(S(=O)(=O)O)cc(S(=O)(=O)O)cc5c4)C3=O)n2)cc1	298 µM	–	80 µM	–	104 µM	IC50 [15]: Not Active; IC50 [16]: Not Active
CC1=NN(c2nc(-c3ccc(OC(F)(F)F)cc3)cs2)C(=O)/C1=N/Nc1ccc(S(=O)(=O)O)cc1	400 µM	–	–	–	–	–
CN(C)c1ccc(-c2csc(N3N=C(c4ccccc4)/C(=N/Nc4ccc5c(S(=O)(=O)O)cc(S(=O)(=O)O)cc5c4)C3=O)n2)cc1	23.8 µM	8 µM	1.1 µM	3.8 µM	2.9 µM	Ratio (293T [6]): 1.2; CI (293T [7]): 2.5; CC50 [8]: 330 µM; selectivity ratio [9]: 13
O=C1/C(=N\Nc2ccc3c(S(=O)(=O)O)cc(S(=O)(=O)O)cc3c2)C(c2ccccc2)=NN1c1nc(-c2nccs2)cs1	30.9 µM	19.5 µM	12 µM	6.7 µM	10.2 µM	–
COc1ccc(-c2csc(N3N=C(C)/C(=N/Nc4ccc5c(S(=O)(=O)O)cc(S(=O)(=O)O)cc5c4)C3=O)n2)cc1	53.8 µM	22.1 µM	8.1 µM	9.2 µM	7 µM	Activity [11]: Non-toxic; selectivity ratio [9]: > 30
O=C1/C(=N\Nc2cc(S(=O)(=O)O)cc3cc(S(=O)(=O)O)cc(S(=O)(=O)O)c23)C(c2ccccc2)=NN1c1nc(-c2ccccc2)cs1	148 µM	35.5 µM	29.3 µM	–	–	–
CC1=NN(c2nc(-c3cccc(Cl)c3)cs2)C(=O)/C1=N/Nc1ccc(S(=O)(=O)O)cc1	432 µM	–	–	–	–	–
COc1ccc(-c2csc(N3N=C(COc4ccccc4)/C(=N/Nc4ccc5c(S(=O)(=O)O)cc(S(=O)(=O)O)cc5c4)C3=O)n2)cc1	62.4 µM	24.1 µM	9.4 µM	14.6 µM	11.2 µM	–
